Test [1] can be described thus: Effect on calcein accumulation in multidrug-resistant human 2780AD cells at 0.25 ug/ml relative to control. It is filed as functional, A2780 ADR. The gist of the method:
(§1)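 Multidrug-resistant human ovarian cancer 2780AD cells were exposed to test compounds at […], with verapamil as the positive control. Calcein accumulated in the cells was measured relative to a control experiment. Values are the mean of triplicate determinations.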

Test [2] can be described thus: Effect on calcein accumulation in multidrug-resistant human 2780AD cells at 2.5 ug/ml relative to control. The test is classed as functional, A2780 ADR. An outline of the steps: as §1
A short description of test [3]: Effect on calcein accumulation in multidrug-resistant human 2780AD cells at 25 ug/ml relative to control. It is filed as functional, A2780 ADR. An outline of the steps: as §1
Test [4] can be described thus: Cytotoxicity againt human WI38 cells. The test is classed as cell-based. The conditions noted are these: WI-38. The gist of the method:
(§2)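 IC50 was determined against WI-38, VA-13 and HepG2 cells and is given as the mean of duplicate determinations.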

The subject of test [5] is WI-38 VA13. The test can be described thus: Cytotoxicity againt human VA13 cells. It is filed as functional, cell-based. An outline of the steps:
as §2

Test [6] concerns HepG2. As to the kind of experiment: Cytotoxicity againt human HepG2 cells. The test is classed as functional, cell-based. The gist of the method: as §2
A short description of test [7]: Cytotoxicity againt multidrug-resistant human 2780AD cells. It is filed as functional, cell-based. The following applies: A2780 ADR. An outline of the steps: (§3)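 Each drug was tested alone or with a modulator added at final […]; verapamil was the reference modulator. Values are the mean of triplicate determinations.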
Test [8] relates to A2780. The test can be described thus: Cytotoxicity againt human A2780 cells. It is filed as functional, cell-based. An outline of the steps: as §3

The structures appear in SMILES notation. Values after ≈ are worked out from the molar mass of the structure shown.

Take `CC(=O)O[C@@H]1[C@@H]2CC(=O)C(C)=C([C@@H](OC(C)=O)[C@H](OC(C)=O)[C@]3(C)CC[C@H](O)[C@@](O)(CO)[C@@H]13)C2(C)C`: the Activity is on record as 79% in test [1], 94% in test [2] and 88% in test [3]. The half-inhibitory concentration (IC50) in test [4] was 85.3 µg/mL (≈ 167 µM); in test [5], 9.73 µg/mL (≈ 19.1 µM); in test [6], more than 100 µg/mL.

For `CC(=O)OC[C@]1(O)[C@@H](O)CC[C@@]2(C)[C@@H](OC(C)=O)[C@H](OC(C)=O)C3=C(C)C(=O)C[C@@H]([C@@H](O)[C@@H]21)C3(C)C`, the Activity in test [1] was 88%; in test [2], 97%; in test [3], 126%. Also, the results for the IC50 in test [4], in test [5] and in test [6] were more than 100 µg/mL, 8.47 µg/mL (≈ 16.6 µM) and more than 100 µg/mL, respectively.

On to `CC1=C2[C@@H](O)[C@H](O)[C@]3(C)CC[C@H]4OC[C@@]4(O)[C@H]3[C@H](OC(=O)c3ccccc3)[C@H](CC1=O)C2(C)C`, for which the Activity is 105% in test [1], 110% in test [2] and 106% in test [3]. In addition, the values for the IC50 in test [4], in test [5] and in test [6] were more than 100 µg/mL, more than 100 µg/mL and 67.7 µg/mL (≈ 144 µM), respectively.

On to `CC(=O)O[C@@H]1[C@@H]2C[C@H](O)C(C)=C([C@@H](OC(C)=O)[C@H](OC(C)=O)[C@]3(C)CC[C@H]4OC[C@@]4(O)[C@@H]13)C2(C)C`, for which the Activity was 94% in test [1], 95% in test [2] and 95% in test [3]. In addition, the results for the IC50 in test [4], in test [5] and in test [6] were 8.39 µg/mL (≈ 17 µM), 81.5 µg/mL (≈ 165 µM) and more than 100 µg/mL, respectively.

Regarding `CC(=O)O[C@H]1C(=O)[C@]2(C)CC[C@H]3OC[C@@]3(O)[C@H]2[C@H](OC(=O)c2ccccc2)[C@@H]2C[C@H](O)C(C)=C1C2(C)C`, the results for the Activity in test [1], in test [2] and in test [3] were 96%, 129% and 163%, respectively. The IC50 was found to be 54.2 µg/mL (≈ 106 µM) in test [4], 77 µg/mL (≈ 150 µM) in test [5] and 69.9 µg/mL (≈ 136 µM) in test [6].

Turning to `CC(=O)O[C@H]1[C@H](O)C2=C(C)C(=O)C[C@@H]([C@@H](OC(=O)c3ccccc3)[C@H]3[C@@]1(C)CC[C@H]1OC[C@]13O)C2(C)C`, the Activity in test [1] is recorded as 115%; in test [2] it was 118%; in test [3] it was 134%. For the same compound, the results for the IC50 in test [4], in test [5] and in test [6] were 0.67 µg/mL (≈ 1.31 µM), 67 µg/mL (≈ 131 µM) and 43.2 µg/mL (≈ 84.3 µM), respectively.

With `CC(=O)O[C@@H]1[C@@H]2C[C@@H](O)C(C)=C([C@@H](OC(C)=O)[C@H](OC(C)=O)[C@]3(C)CC[C@H]4OC[C@@]4(O)[C@@H]13)C2(C)C`, the Activity is 82% in test [1], 95% in test [2] and 96% in test [3]. The values for the IC50 in test [4], in test [5] and in test [6] were 76.2 µg/mL (≈ 154 µM), more than 100 µg/mL and more than 100 µg/mL, respectively.

In the case of `CC(=O)O[C@H]1C(=O)[C@]2(C)CC[C@H]3OC[C@@]3(O)[C@H]2[C@H](OC(=O)c2ccccc2)[C@@H]2CC(=O)C(C)=C1C2(C)C`, the Activity was 101% in test [1], 120% in test [2] and 137% in test [3]. In addition, the results for the half-maximal inhibitory concentration (IC50) in test [4], in test [5] and in test [6] were 7.38 µg/mL (≈ 14.5 µM), 7.93 µg/mL (≈ 15.5 µM) and 30.1 µg/mL (≈ 59 µM), respectively.

For the compound `CC(=O)O[C@@H]1C2=C(C)C(=O)C[C@@H]([C@@H](OC(=O)c3ccccc3)[C@H]3[C@@](C)(CC[C@H]4OC[C@]43O)[C@H]1OC(C)=O)C2(C)C`, the Activity in test [1] is 97%; in test [2], 119%; in test [3] it was 135%. For the same compound, the figures for the IC50 in test [4], in test [5] and in test [6] were 0.82 µg/mL (≈ 1.48 µM), 51.9 µg/mL (≈ 93.6 µM) and 7.32 µg/mL (≈ 13.2 µM), respectively.

For `CC(=O)OC[C@]1(O)[C@@H](O)CC[C@@]2(C)[C@@H](OC(C)=O)[C@H](OC(C)=O)C3=C(C)C(=O)C[C@@H]([C@@H](OC(=O)/C=C/c4ccccc4)[C@@H]21)C3(C)C`, the Activity is reported as 88% in test [1], 116% in test [2] and 145% in test [3]. The IC50 was determined as 68.1 µg/mL (≈ 106 µM) in test [4], 82.3 µg/mL (≈ 128 µM) in test [5] and 2.14 µg/mL (≈ 3.34 µM) in test [6].

`CC(=O)O[C@H]1C(=O)[C@]2(C)CC[C@H](O)[C@@](O)(CO)[C@H]2[C@H](OC(=O)c2ccccc2)[C@@H]2CC(=O)C(C)=C1C2(C)C`: the values for the Activity in test [1], in test [2] and in test [3] were 88%, 114% and 112%, respectively. The IC50 amounted to 57.4 µg/mL (≈ 109 µM) in test [4], 59.6 µg/mL (≈ 113 µM) in test [5] and 33.4 µg/mL (≈ 63.2 µM) in test [6].

`CC(=O)O[C@@H]1C2=C(C)C(=O)C[C@@H]([C@@H](OC(=O)c3ccccc3)[C@H]3[C@@](C)(CC[C@H]4OC[C@]43O)[C@H]1O)C2(C)C`: the Activity in test [1] is reported as 99%; in test [2], 102%; in test [3], 140%. In addition, the IC50 was 42.3 µg/mL (≈ 82.5 µM) in test [4], more than 100 µg/mL in test [5] and 77.7 µg/mL (≈ 152 µM) in test [6].

On to `CC(=O)O[C@@]12CO[C@@H]1C[C@H](O)[C@@]1(C)C(=O)[C@H](O)C3=C(C)[C@@H](O)C[C@@](O)([C@@H](OC(=O)c4ccccc4)[C@H]21)C3(C)C`, for which the Activity was 95% in test [1], 90% in test [2] and 93% in test [3].

Consider `CC(=O)O[C@@H]1[C@@H]2CC(=O)C(C)=C([C@@H](OC(C)=O)[C@H](OC(C)=O)[C@]3(C)CC[C@H]4OC[C@@]4(O)[C@@H]13)C2(C)C`, for which the Activity in test [1] is listed as 115%; in test [2], 120%; in test [3], 123%. Besides, the values for the concentration for half-maximal inhibition (IC50) in test [4], in test [5] and in test [6] were 77 µg/mL (≈ 156 µM), more than 100 µg/mL and more than 100 µg/mL, respectively.

As for `COc1ccc(CCN(C)CCCC(C#N)(c2ccc(OC)c(OC)c2)C(C)C)cc1OC` (stereo unspecified), the Activity in test [1] is reported as 99%; in test [2], 103%; in test [3] it was 140%.

For the compound `CC(=O)O[C@H]1C(=O)[C@@]2(C)[C@H]([C@H](OC(=O)c3ccccc3)[C@]3(O)C[C@H](O)C(C)=C1C3(C)C)[C@]1(OC(C)=O)CO[C@@H]1C[C@@H]2O` [BACCATIN III], the Activity is on record as 93% in test [1], 84% in test [2] and 81% in test [3]. In addition, the IC50 in test [4] came to 16.1 µg/mL (≈ 27.4 µM); in test [5], 0.84 µg/mL (≈ 1.43 µM); in test [6], 9.91 µg/mL (≈ 16.9 µM).

For `COc1cccc2c1C(=O)c1c(O)c3c(c(O)c1C2=O)C[C@@](O)(C(=O)CO)C[C@@H]3O[C@H]1C[C@H](N)[C@H](O)[C@H](C)O1` [DOXORUBICIN], the IC50 in test [7] amounted to 909 nM; in test [8] it was 13 nM.

Regarding `CC(=O)O[C@H]1C(=O)[C@@]2(C)[C@H]([C@H](OC(=O)c3ccccc3)[C@]3(O)C[C@H](OC(=O)[C@H](O)[C@@H](NC(=O)c4ccccc4)c4ccccc4)C(C)=C1C3(C)C)[C@]1(OC(C)=O)CO[C@@H]1C[C@@H]2O` [PACLITAXEL], the values for the concentration for half-maximal inhibition (IC50) in test [7] and in test [8] were 535 nM and 0.7 nM, respectively.

Consider `CC[C@]1(O)C[C@H]2CN(CCc3c([nH]c4ccccc34)[C@@](C(=O)OC)(c3cc4c(cc3OC)N(C=O)[C@H]3[C@@](O)(C(=O)OC)[C@H](OC(C)=O)[C@]5(CC)C=CCN6CC[C@]43[C@@H]65)C2)C1` [VINCRISTINE], for which the IC50 came to 895 nM in test [7] and 0.9 nM in test [8].

The values are drawn from ChEMBL document CHEMBL1139110, “Structure-activity relationships of some taxoids as multidrug resistance modulator” (Bioorg Med Chem Lett, 2007).
